{"data": "Published values gathered from unrelated publications", "read-out": "cell growth or viability", "note": "pEC50: −log10 of the molar value."}
{"Compound": "CCC(=CCc1c(O)cc2c(c1O)C(=O)CC(c1ccc(O)cc1)O2)CC (stereo in doubt)", "cell line": "HeLa", "test": "MTT", "setting": "6.25 µM, 48 h", "quantity": "inhibition", "result": "9.54%"}
{"Compound": "N#CSCCCCOc1ccc2c(-c3ccccc3)cc(=O)oc2c1", "cell line": "HeLa", "test": "SRB", "quantity": "GI50", "result": "25 µM"}
{"Compound": "Cc1nc(Nc2ncc(C(=O)Nc3c(C)cccc3Cl)s2)cc(N2CC[C@H](O)C2)n1", "cell line": "P3HR-1", "test": "ATP luminescence", "setting": "10 µM, 72 h", "quantity": "inhibition", "result": "51%"}
{"Compound": "CCC(=CCc1c(O)cc2c(c1O)C(=O)C[C@@H](c1ccccc1O)O2)CC", "cell line": "HeLa", "test": "MTT", "setting": "15 µM, 48 h", "quantity": "inhibition", "result": "0.607%"}
{"Compound": "CCOc1ccc(C(=O)CC(SCc2ccc(Cl)cc2)C(=O)OC)cc1 (centres unmarked)", "cell line": "U2OS", "test": "MTT", "setting": "48 h", "quantity": "pEC50", "result": 4.80}
{"Compound": "[NH2][Pt]([NH2])([Cl])[Cl]", "cell line": "HeLa", "test": "SRB", "quantity": "GI50", "result": "1.9 µM"}
{"Compound": "Cc1nc(NC(=O)N2CCC[C@H]2C(N)=O)sc1-c1ccnc(C(C)(C)C(F)(F)F)c1", "cell line": "Detroit 562", "test": "ATP luminescence", "setting": "5 days", "quantity": "pEC50", "result": 4.53}
{"Compound": "CCOc1ccc(-c2cc(C(=O)O)c(-c3ccc(Cl)cc3)o2)cc1", "cell line": "U2OS", "test": "MTT", "setting": "48 h", "quantity": "pEC50", "result": 4.32}
{"Compound": "Cc1c(Cl)c(=O)oc2cc(OCCCCSC#N)ccc12", "cell line": "HeLa", "test": "SRB", "quantity": "GI50", "result": "6.2 µM"}
{"Compound": "CCOc1cccc(C(=O)CC(SCc2cccc(Br)c2)C(=O)O)c1 (centres unmarked)", "cell line": "U2OS", "test": "MTT", "setting": "48 h", "quantity": "pEC50", "result": 4.01}
{"Compound": "C=C(NC(=O)C(=C)NC(=O)c1csc(C2=N[C@@H]3c4csc(n4)[C@H]4NC(=O)c5csc(n5)[C@H]([C@](C)(O)[C@@H](C)O)NC(=O)[C@H]5CSC(=N5)/C(=C/C)NC(=O)[C@H]([C@@H](C)O)NC(=O)c5csc(n5)[C@]3(CC2)NC(=O)[C@H](C)NC(=O)C(=C)NC(=O)[C@H](C)NC(=O)[C@H]([C@@H](C)CC)N[C@@H]2C=Cc3c([C@H](C)O)cc(nc3[C@H]2O)C(=O)O[C@@H]4C)n1)C(N)=O", "cell line": "NCI-H1792", "quantity": "pEC50", "result": 5.49}
